An excerpt weighted towards active compounds, which were near 2.6% of everything screened.
Myeloid diff MLP – induction of myeloid progenitor differentiation, primary screen, cell-based, flow cytometry, MLPCN library. ER-HoxA9 myeloid progenitors, lysozyme-GFP differentiation. calls only at 10 µM. 1% of 360,000 active;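 active = normalized GFP-positive differentiation at or above the plate's own cutoff, the solvent-only control mean plus 3 SD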;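 note: cells exposed to compound for four days before flow analysis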
SKN-1 block – suppressors of acrylamide-induced Pgst-4::GFP reporter in worms, primary screen, SKN-1 inhibitor project, whole organism, uHTS, GFP/RFP fluorescence ratio, strain VP596. C. elegans VP596 Pgst-4::GFP/RFP ratio, 24 h. inhibition, % at 21.8 µM. 0.49% of 360,000 active. AID 624304, 2012;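 active = interference check ratio from 0.5 to 1.5 plus GFP to RFP signal ratio inhibition reaching or exceeding a fixed threshold, cut at about 30% in these data, passing the limit was not always enough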
Rce1 inhib – yeast Rce1p protease inhibitors, primary screen, biochemical, fluorescence, cell-free homogeneous. CAAX prenyl protease 2 (Saccharomyces cerevisiae (strain ATCC 204508 / S288c)), Q03530. yeast membranes, quenched prenylated peptide cleavage fluorescence. calls only. 0.27% of 290,000 active;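 active = fall in fluorescence gain of 50% or more versus controls, with final raw signal at or below 3038400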;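 note: plate controls were neutral control wells for no effect and wells lacking membranes for full effect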
Rin1 Abl inh – inhibitors of Rin1-Abl protein binding, primary screen, biochemical, TR-FRET. Tyrosine-protein kinase ABL1 (Homo sapiens) + Ras and Rab interactor 1 (Homo sapiens), …. inhibition, % at 7.35 µM. 0.4% of 360,000 active; in the data active = inhibition above about 5%, passing the limit was not always enough
GRK2 aptamer HTS – compounds blocking aptamer binding on GRK2 – biochemical, human GRK2, bead flow cytometry, HTS, primary screen. Beta-adrenergic receptor kinase 1 (Homo sapiens), P25098. FAM-aptamer displacement from GRK2. inhibition of aptamer binding, % at 10 µM. 0.59% of 330,000 active;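 active = inhibition of aptamer binding above 40%, roughly 3 SD of noise, on plates passing a quality check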;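 note: median bead fluorescence of bound FAM aptamer so fluorescent compounds give negative values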
T cell HTS – modulators of CD8 T cell-vesicle binding, primary screen, mouse 2C CD8+ T cells, flow cytometry | 2C CD8+ T cell-vesicle binding; active compounds read low | response (vesicle binding), % at 7 µM | 0.068% of 330,000 active;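 active = response, share of CD8 T cells binding vesicles, and their 90th percentile fluorescence all below set limits, cut at about 80% in these data, passing the limit was not always enough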;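 note: values below 100% mean blocked vesicle binding to the CD8+ T cells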
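material = purified 2C TCR transgenic mouse naive CD8+ T cells | controls = Unloaded micro-vesicles (low), QL9 vesicles with 0.7% DMSO (high) | detection = cytometric PE anti-B7-1 and Alexa647 anti-CD8 signals after 1% paraformaldehyde fixation | incubation = binding step 1.5 h, 37 °C, antibody labelling 20 min, ice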
Myeloid diff – inducers of myeloid progenitor differentiation, confirmation, cell-based, GFP/Mac1 flow cytometry, cherry pick 01 | shares compounds with Myeloid diff MLP | ER-HoxA9 myeloid progenitors, GFP/Mac1 double-positive flow | calls only | 2% of 2,300 active;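 active = share of green or green-and-red cells above 9 and 9% in run 1 or 4 and 3% in run 2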
GFP autofluor – counter-screen for myeloid differentiation promoters: compound fluorescence | shares compounds with Myeloid diff MLP | ER-HoxA9 myeloid progenitors, no estrogen, GFP autofluorescence flow cytometry; vehicle wells 0%, positive control 100% | fluorescence response, % (no concentration beside the values) | 7.4% of 2,300 active | AID 651707;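 active = over 5% cells positive for green fluorescent reporter, or over 2% positive for both it and APC stain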;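 note: range taken on the double positive population between DMSO and positive control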
An asterisk follows results filed as active; ! = repeats disagree.

For CN(C)c1ccc(C=Cc2nccc3ccccc23)cc1 the results were Myeloid diff MLP inconclusive, SKN-1 block 47.6 and Rin1 Abl inh -4.0.
`COc1ccccc1NC(=O)Nc1sccc1-c1nc2ccccc2s1` gave Myeloid diff MLP active, SKN-1 block 8.1, Rce1 inhib inactive, Rin1 Abl inh -0.4, GRK2 aptamer HTS 0.0, T cell HTS 780.7, Myeloid diff inactive and GFP autofluor 0.0.
Screening CCCCCCSc1ccc(-c2nc3cnccn3c2NC2CCCCC2)cc1 returned Myeloid diff MLP inactive, SKN-1 block 16.4, Myeloid diff inactive and GFP autofluor 18.4*.
Screening Cc1ccc2c(cnn2C(=O)CCC(=O)NCc2ccccc2Cl)c1 returned Myeloid diff MLP inactive, SKN-1 block 5.1, Rce1 inhib inactive, Rin1 Abl inh -1.2, GRK2 aptamer HTS 2.0 and T cell HTS 629.3.
For COc1ccc(N2CCN(C(=O)c3sc4ncn(CC(=O)N5CCCCC5C)c(=O)c4c3C)CC2)cc1 (centres undefined) the results were Myeloid diff MLP inactive, SKN-1 block 6.4, Rce1 inhib inactive, Rin1 Abl inh 0.8, GRK2 aptamer HTS 25.0 and T cell HTS 256.9.
CC(C)(C)[C@@H]1C=C(C(=O)O)[C@H](c2ccc(Cl)cc2)N1S(=O)(=O)c1ccccc1 was read as Myeloid diff MLP active, SKN-1 block -15.1, Rin1 Abl inh -2.7, GRK2 aptamer HTS 0.0, T cell HTS 243.9, Myeloid diff inactive and GFP autofluor 2.9.
`Cc1ccc(NC(=S)N(CCCN2CCCC2)Cc2cccn2Cc2ccc(Cl)cc2)cc1Cl` gave Myeloid diff MLP active, SKN-1 block -1.3, Rce1 inhib inactive, Rin1 Abl inh 1.2, GRK2 aptamer HTS 0.0, T cell HTS 379.9, Myeloid diff inactive and GFP autofluor 0.0.
`Cc1ccc(Cc2c[nH]c(=S)s2)cc1` gave Myeloid diff MLP active, SKN-1 block -4.2, Rce1 inhib inactive, Rin1 Abl inh 1.0, GRK2 aptamer HTS 0.0, T cell HTS 384.0, Myeloid diff inactive and GFP autofluor 0.5.
COC(=O)c1c[nH]c(=S)n1Cc1ccccc1 was read as Myeloid diff MLP inactive, SKN-1 block 5.1 and Rin1 Abl inh 0.4.
`Cc1ccc(CNC(=O)C2CCCC2)cc1` gave Myeloid diff MLP inactive, SKN-1 block -13.0, Rce1 inhib inactive, Rin1 Abl inh 0.2, GRK2 aptamer HTS 2.0 and T cell HTS 262.2.
Screening Cc1ccc(NC(=O)CSc2ccc(-c3ccccn3)nn2)cc1F returned Myeloid diff MLP inactive, SKN-1 block 2.2, Rce1 inhib inactive, Rin1 Abl inh -3.2, GRK2 aptamer HTS 0.0 and T cell HTS 123.6.
`c1cnc2ccc(C(c3nnnn3C3CCCCC3)N3CCN4CCCC4C3)cc2c1` (centres undefined) gave Myeloid diff MLP inactive, SKN-1 block 10.5, Rce1 inhib inactive, Rin1 Abl inh 2.2, GRK2 aptamer HTS 2.0 and T cell HTS 273.3.
Screening CC(=O)Nc1ccc(S(=O)(=O)N(C)CC(=O)Nc2ccc(F)c(F)c2F)cc1 returned Myeloid diff MLP inactive, SKN-1 block 1.9, Rin1 Abl inh 1.7, GRK2 aptamer HTS 0.0 and T cell HTS 467.8.
`COc1ccccc1NC(=O)c1c(NC(=O)c2ccco2)sc2c1CCC2` gave Myeloid diff MLP active, SKN-1 block 10.1, Rce1 inhib inactive, Rin1 Abl inh 0.3, GRK2 aptamer HTS 1.0, T cell HTS 568.3, Myeloid diff inactive and GFP autofluor 0.6.
CCNC(=O)C1(C)CCCN(C(=O)c2ccc(C(F)(F)F)nc2C)C1 (centres undefined) was read as Myeloid diff MLP inactive, SKN-1 block 10.5 and Rin1 Abl inh -1.7.
COc1ccc(Cn2c(C3CC3)nc3ccc(NC(C)=O)cc3c2=O)cc1 was read as Myeloid diff MLP active, SKN-1 block 10.2, Rce1 inhib inactive, Rin1 Abl inh 0.0, GRK2 aptamer HTS 0.0, T cell HTS 635.6, Myeloid diff inactive and GFP autofluor 0.0.
Screening COc1ccc(-c2c(C)nn3c(C)cc(C)nc23)cc1 returned Myeloid diff MLP inactive, SKN-1 block -7.2, Rce1 inhib inactive, Rin1 Abl inh -2.8, GRK2 aptamer HTS 0.0 and T cell HTS 182.3.
Screening COCCOC(=O)c1c(C)oc2ccc(NS(=O)(=O)c3cccs3)cc12 returned SKN-1 block 3.8, Rce1 inhib inactive, Rin1 Abl inh 1.8, GRK2 aptamer HTS 3.0 and T cell HTS 347.1.
`CN(c1ccc(C(=O)N/N=C/c2cccc([N+](=O)[O-])c2)cc1)S(=O)(=O)c1ccccc1` gave Myeloid diff MLP inactive, SKN-1 block 5.8, Rce1 inhib inactive, Rin1 Abl inh -1.2, GRK2 aptamer HTS 0.0, T cell HTS 224.8, Myeloid diff inactive and GFP autofluor 0.0.
COc1ccc(C(=O)NCC(=O)OCc2c(Cl)cccc2Cl)cc1OC was read as Myeloid diff MLP inactive, SKN-1 block 16.6 and Rin1 Abl inh -2.2.
`CN(C)/C=N/c1ncc(C(=O)OC(C)(C)C)s1` gave Myeloid diff MLP inactive, SKN-1 block 18.6, Rce1 inhib inactive, Rin1 Abl inh -4.8, GRK2 aptamer HTS 0.0 and T cell HTS 299.1.
`CC(C)C(=O)N(Nc1nc2ccccc2s1)C(=O)C(C)C` gave Myeloid diff MLP active, SKN-1 block 0.8, Rce1 inhib inconclusive, Rin1 Abl inh -0.5, GRK2 aptamer HTS 1.0, T cell HTS 305.3, Myeloid diff inactive and GFP autofluor 0.0.

Compound activity deposited in PubChem BioAssay by several laboratories.
